Results on 72 compounds are retold here after ChEMBL document CHEMBL4513216, “Probing the Open Global Health Chemical Diversity Library for Multistage-Active Starting Points for Next-Generation Antimalarials” (ACS Infect Dis, 2020).

The data set is described as follows: Toxicity liver stage against HepG2, at 10uM. Format: cell-based. Set-up: test concentration 10 uM, cell line HepG2-A16-CD81EGFP. Particulars: human, HepG2-A16-CD81EGFP cells; read-out: INHIBITION
In outline:
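Uninfected HepG2-A16-CD81EGFP cells, 3 × 10^3 per well, 1536-well, plated on prespotted compound at 10 μM final, parasite-free screening media added to match infected plates; puromycin 10 μM positive, DMSO 0.5% negative; run in parallel with 48 h PbLuc assay at 37 °C, 5% CO2; viability by CellTiter-Glo luminescence, normalized to controls.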

Regarding `O=C(CSc1ccc(F)cc1)NS(=O)(=O)c1ccc2c(c1)OCCO2`, the cytotoxicity at 10 µM was -29.1%. As to `COCCNc1ccc(CNCc2cnc3nc(C)cc(C)n23)cc1`, the cytotoxicity at 10 µM is -153%. In the case of `COCC(=O)N1CCN(Cc2nnc(C(C)(C)C)o2)CC1` it was 7.66%; in that of `Cc1cc(S(=O)(=O)Nc2onc(C)c2C)sc1C`, 5.54%. Take `Cn1c(CO[C@H]2CN(S(C)(=O)=O)C[C@H]2F)nc2ccccc21`: the cytotoxicity at 10 µM was -0.714%. With `Cc1nc(-c2ccc(Cl)s2)sc1C(=O)N(C)CC(N)=O`, the cytotoxicity at 10 µM was -7.08%. In the case of `Cc1noc(C)c1CNC(=O)N1Cc2ccccc2N(C)CC1C` (configuration not stated) it was -2.42%; in that of `CC(C)(C)S(=O)(=O)c1ccc(N2CCC(n3cncn3)CC2)cn1`, 3.94%; in that of `CSC(C)C(=O)N1CCN(CC(C)(C)O)CC1` (configuration not stated), -10.2%.

`CN(CC(=O)NS(=O)(=O)c1ccc(F)cc1)Cc1ccccc1`: the cytotoxicity at 10 µM amounted to 14.3%. Regarding `OC[C@H]1CN(Cc2c(Cl)cncc2Cl)C[C@H]1CN1CCOCC1`, the cytotoxicity at 10 µM was -107%. As for `Cc1cnc2n(c1=O)CC(C(=O)NCc1ccccc1Cl)CS2` (configuration not stated), the cytotoxicity at 10 µM was -1.74%. Take `CN(C)CCOCc1nnc2n1CCN(Cc1ccc(F)cc1)CC2`: the cytotoxicity at 10 µM is -5.63%. For the compound `Cc1cc(NCc2nnc3n2CCCCC3)n2nc(C)c(C)c2n1`, the cytotoxicity at 10 µM is 5.66%. In the case of `O=C(NC1CCCC1)N1CCCC(c2nccn2Cc2ccncc2)C1` (configuration not stated) it was -18.3%; in that of `O=C1Nc2ccccc2C12CCN(c1nccs1)CC2`, -0.449%; in that of `Cc1cn[nH]c1C1COCCN1S(=O)(=O)c1cn[nH]c1` (configuration not stated), -24.6%. Regarding `CCOCC1CN(S(=O)(=O)c2ccccc2)Cc2nccn2C1` (configuration not stated), the cytotoxicity at 10 µM is -112%.

Regarding `COc1ccc(CNCc2ccnc(N3CCOCC3)c2)c(OC)c1`, the cytotoxicity at 10 µM is -8.92%. Regarding `Cc1c(C)n(Cc2ccccn2)c2nc3c(c(N)c12)CCCCC3`, the cytotoxicity at 10 µM was determined as 3.3%. In the case of `CCSc1ccccc1C(=O)NCCN1CCC(c2cccs2)CC1` it was -7.98%. In the case of `CCCN(CC(=O)OC)C(=O)c1sc(C)nc1C` it was -2.42%. In the case of `CCOC(=O)C1CN(CC2CC2)Cc2ncn(CC)c21` (configuration not stated) it was 12.2%; in that of `COC(=O)N1CCC(NC(=O)c2cc(S(N)(=O)=O)ccc2C)CC1`, -1.22%; in that of `CC(C)CN1C(=O)C2(CCCC2)NC1c1cccnc1` (configuration not stated), 3.71%.

Take `Cc1nnc2n1CCN(C(=O)C1CCC(n3cccc3)CC1)C2` (configuration not stated): the cytotoxicity at 10 µM is -1.05%.

As to `O=C(C1CCC1)N1CCN(Cc2cccnc2)[C@H]2CS(=O)(=O)C[C@H]21`, the cytotoxicity at 10 µM turned out to be 1.02%. Turning to `O=C(CCNC(=O)C1CCCC1)NCc1ccccc1Cn1ccnc1`, the cytotoxicity at 10 µM was -2.74%.

As to `CNC(=O)c1cc2c(nc1NCC1CC1)CCNCC2`, the cytotoxicity at 10 µM was -0.966%. Turning to `COc1nsc2nc(C3CCCN3C(C)=O)ccc12` (configuration not stated), the cytotoxicity at 10 µM was 6.78%.

In the case of `CSCc1ccc(N2CCC(C(O)CC(C)C)CC2)nc1` (configuration not stated), the cytotoxicity at 10 µM worked out at 11.4%. For `O=C(c1ccc(OCC2CC2)cc1)N1CCOCC1c1ncon1` (configuration not stated), the cytotoxicity at 10 µM is 1.79%.

Regarding `NC(=O)COc1ccc(CNC(=O)CN2CCc3ccccc32)cc1`, the cytotoxicity at 10 µM is -4.07%. In the case of `Cc1nnsc1C(=O)N1CCCC(n2nnc3cc(F)ccc32)C1` (configuration not stated) it was 3.49%; in that of `CCC(C)NC(=O)Cc1c(C)nc2c(c1C)c(=O)[nH]n2C` (configuration not stated), -11.4%.

For `Cc1c(C(=O)NC(C)CC(=O)c2cccs2)cnn1C` (configuration not stated), the cytotoxicity at 10 µM was -8.71%. `Cc1cccnc1CN1CCN(CC(=O)N(C)C)[C@@H]2CS(=O)(=O)C[C@@H]21`: the cytotoxicity at 10 µM was -2.33%. Consider `O=c1n(Cc2ccccn2)nc(C2CCNCC2)n1Cc1ccccc1`, for which the cytotoxicity at 10 µM amounted to 2.69%. In the case of `CCc1nc(CCNC(=O)Nc2ccc(C(=O)NC)cc2)cs1` it was 7.51%; in that of `COc1ccccc1C(=O)N1CCC(O)(c2cccc(C)c2C)CC1`, 12.1%; in that of `CC(C)(C)OC(=O)N[C@H]1CCN(c2cncc(Br)c2)C1`, -52.8%. As for `O=C(Nc1nc[nH]n1)c1cc(-c2ccc(F)cc2)n[nH]1`, the cytotoxicity at 10 µM was -5.4%.

As for `Cn1nc(CNC(=O)c2ccc(Cl)cc2)c2c1CCOC2`, the cytotoxicity at 10 µM is 5.86%. For the compound `O=C(NCc1ccncc1)N1CC(Cc2ccccc2F)C1`, the cytotoxicity at 10 µM is -8.85%. In the case of `CCn1ncc2c1C(COCC1CC1)CN(C(=O)c1ccncn1)C2` (configuration not stated) it was -74.8%. With `CC(=O)Nc1ccc(SCC(O)COCc2ccccc2)cc1` (configuration not stated), the cytotoxicity at 10 µM stood at 1.87%. In the case of `Fc1cccc(N2CCCC3(CN(Cc4cccnc4)CCO3)C2)c1` (configuration not stated) it was -78.2%. Consider `Cc1cc(CN2CCN(CC(O)c3ccccc3)CC2)no1` (configuration not stated), for which the cytotoxicity at 10 µM was -14.4%. In the case of `Cc1cnn(CC2CCCN2C(=O)Cc2c(C)nc(C)[nH]c2=O)c1` (configuration not stated) it was -3.63%; in that of `COc1cccc(N2CCN(Cc3cc(C)cc(F)c3)CC2=O)c1`, 25.9%. Regarding `COCC(NC1CCSCC1)c1ccnn1C` (configuration not stated), the cytotoxicity at 10 µM came to 13.5%. With `COCC(=O)N1Cc2cn(C)nc2C(COc2cccnc2)C1` (configuration not stated), the cytotoxicity at 10 µM was -11%. With `COCCN1CCC2(CC1)CC(NC(=O)COC)c1ccccc1O2` (configuration not stated), the cytotoxicity at 10 µM was -8.43%.

As to `Cc1ccc(Cn2cc(C)c(N)n2)cc1`, the cytotoxicity at 10 µM was -0.751%. On to `O=C(NCCc1nnc2n1CCC2)NCC1(c2ccc(F)cc2)CC1`, for which the cytotoxicity at 10 µM is -2.23%.

For the compound `COCCN(CCC#N)Cn1cc(Cl)cn1`, the cytotoxicity at 10 µM came to 4.68%. In the case of `COc1cc(C(=O)NC(C)(C)CN2CCN(C)CC2)c2ccccc2n1`, the cytotoxicity at 10 µM is -1.41%. Take `COC(C(=O)NCc1c(C)nc2cc(=O)[nH]n2c1C)c1ccccc1` (configuration not stated): the cytotoxicity at 10 µM was determined as 0.493%. In the case of `N#CCCCS(=O)(=O)N1CCCC1CC(=O)c1cccs1` (configuration not stated), the cytotoxicity at 10 µM is -5.07%. On to `O=C(c1ccco1)N1CCCC2(CN(Cc3ccsc3)CCO2)C1` (configuration not stated), for which the cytotoxicity at 10 µM is -2.37%.

Turning to `Cc1cn2nc(N3CCCC3Cn3nc(C)cc3C)sc2n1` (configuration not stated), the cytotoxicity at 10 µM is -1.32%. `O=C(c1ccc(Cn2cc(Br)cn2)cc1)N1CCOCC1`: the cytotoxicity at 10 µM is -13.6%. As to `COCCNC(=O)Cn1cc(NC(=O)c2cccc(Cl)c2Cl)cn1`, the cytotoxicity at 10 µM is -7.04%.

With `Cc1ncc(CNC(=O)NCc2c(F)cccc2OC(F)F)s1`, the cytotoxicity at 10 µM is -4.27%. As for `Cc1nn(C)c2c(NCc3ccccn3)nc(C(C)C)nc12`, the cytotoxicity at 10 µM was -3.23%. `CN(C)CCN(CC1CCCO1)C(=O)Cc1cn2ccccc2n1` (configuration not stated): the cytotoxicity at 10 µM was -2.96%. `Cc1nc(CN2CCO[C@@H]3CN(C(=O)NC(C)C)CC[C@@H]3C2)cs1`: the cytotoxicity at 10 µM worked out at 0.41%. In the case of `CC(NC(=O)NCCCn1cncn1)c1ccccc1F` (configuration not stated) it was -13.3%. As to `CCn1cc2[nH]c(OC)c(CNC(=O)C3CCS(=O)(=O)CC3)cc-2c1=O`, the cytotoxicity at 10 µM was 4.93%. Take `Cc1ccc(OCCC(=O)N2CCN(c3cnccn3)CC2)cc1C`: the cytotoxicity at 10 µM is -12.2%. Turning to `CN(Cc1nc(CS(C)(=O)=O)no1)c1ccccc1`, the cytotoxicity at 10 µM worked out at 4.04%.

Regarding `O=S(=O)(NCCN1CCCCC1Cn1cncn1)c1ccccc1` (configuration not stated), the cytotoxicity at 10 µM was -9.12%.
